Activity calls are given as the source filed them.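 Rule for the calls, unless noted: active = GFP response above 150% of the DMSO level; inconclusive = fewer than 70 events counted for a yeast strain; inactive = the rest.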
Assays:
[1] = hit retest on RPL19A-GFP reporter strain – cell-based, S. cerevisiae, flow cytometry, cherry picks, mother/daughter gates, confirmation (AID 2270;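 active = GFP response below 50% of the DMSO control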); conditions: 3 h, at 10 µM, stronger effect = lower value, 100 = same GFP as DMSO wells
[2] = yeast TOR pathway reporter LAP4-GFP change – cell-based, cherry picks, flow cytometry, mother/daughter gates, confirmation (AID 2271;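 active = GFP response above 150% of the DMSO control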;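 note: ratio of sample to DMSO plate mean so 100% equals DMSO level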); conditions: S. cerevisiae LAP4-GFP strain, 3 h, at 10 µM, stronger effect = higher value, 100 means same as DMSO control
Outline: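 Test system: GFP-fusion yeast strain. Medium: synthetic complete (SC) yeast growth medium. Timing: 3 h treatment at 30 °C with rotation. Measured by: GFP by flow cytometry. Control set: positive rapamycin (400 ng/mL), negative DMSO.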

[3] = TOR pathway reporter MEP2-GFP, retest of hits – S. cerevisiae, flow cytometry GFP, cherry picks, confirmation (AID 2272;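 active = GFP response above 150% of the DMSO control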;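 note: ratio of well signal to plate DMSO mean so 100% equals DMSO level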); conditions: S. cerevisiae MEP2-GFP strain, 3 h, at 10 µM, stronger effect = higher value
[4] = yeast AGP1-GFP fluorescence change, single-dose – cell-based, flow cytometry, S. cerevisiae, cherry picks, confirmation (AID 2273);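 note: median GFP channel fluorescence over the whole cell population gate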; conditions: S. cerevisiae AGP1-GFP strain, 3 h, at 10 µM
[5] = TOR pathway CIT2 reporter hit retest – S. cerevisiae, GFP fusion, cherry picks, mother/daughter gates, confirmation (AID 2274); conditions: S. cerevisiae CIT2-GFP strain, flow cytometry, 3 h, at 10 µM, stronger effect = higher value
[6] = measured here: daughter cell gate
[7] = measured here: mother cell gate
[8] = measured here: daughter cell gate response
[9] = measured here: mother cell gate response

Compound | GFP response vs DMSO [1] | GFP response vs DMSO [1, 6] [%] | GFP response vs DMSO [1, 7] [%] | GFP response relative to DMSO [2] | GFP response relative to DMSO [2, 8] [%] | GFP response relative to DMSO [2, 9] [%] | GFP response vs DMSO [3] | GFP response, % of DMSO [4] | GFP response, % of DMSO [5] | GFP response, % of DMSO [5, 6] [%] | GFP response, % of DMSO [5, 7] [%]
C/C(CCC12CC3CC(CC(C3)C1)C2)=N\NC(N)=S | 87.9% (inactive) | 84.6 | 90.7 | 133% (inactive) | 125 | 135 | 98.3% (inactive) | 96% (inactive) | 89.8% (inactive) | 88.1 | 87.8
O=c1cnnc(SCc2ccc([N+](=O)[O-])cc2)[nH]1 | 97.4% (inactive) | 99.1 | 96.2 | 102% (inactive) | 101 | 100 | 105% (inactive) | 96% (inactive) | 98.3% (inactive) | 99.1 | 98.5
CS(=O)(=O)N1N=C(c2ccco2)CC1c1ccccc1 (centres undefined) | 100% (inactive) | 101 | 99.9 | 102% (inactive) | 102 | 100 | 99% (inactive) | 105% (inactive) | 106% (inactive) | 105 | 103
CCOC(=O)C1C(=O)C=C(c2ccc(C)cc2)CC1c1ccco1 (centres undefined) | 99.9% (inactive) | 97.8 | 101 | 109% (inactive) | 103 | 112 | 102% (inactive) | 102% (inactive) | 95.2% (inactive) | 91.5 | 96.6
COC(=O)CNc1c(-c2ccccn2)nc2ccc(Br)cn12 | 100% (inactive) | 103 | 100 | 96.7% (inactive) | 96 | 96.1 | 102% (inactive) | 98.7% (inactive) | 107% (inactive) | 106 | 104
Cc1ccccc1NC(=O)CC1SC(=O)N(c2ccccc2)C1=O (centres undefined) | 94.9% (inactive) | 97.3 | 91 | 131% (inactive) | 127 | 133 | 112% (inactive) | 104% (inactive) | 104% (inactive) | 108 | 94.9
CCSC1=NCCN1S(=O)(=O)c1ccc(F)cc1 | 98.8% (inactive) | 97.6 | 99 | 105% (inactive) | 101 | 106 | 103% (inactive) | 101% (inactive) | 93.4% (inactive) | 93.7 | 92.8
O=C(c1cc(-c2cccc(Cl)c2)on1)N1CCc2ccccc2C1 | 99.2% (inactive) | 100 | 99.5 | 95.7% (inactive) | 95.9 | 95.2 | 99% (inactive) | 104% (inactive) | 97.3% (inactive) | 97.4 | 96.8
O=C(/C=C/c1ccc(F)cc1)NC(=S)NNC(=O)c1cnccn1 | 108% (inactive) | 89.8 | 105 | 313% (active) | 146 | 301 | 132% (inactive) | 83.4% (inactive) | 124% (inactive) | 101 | 113
CCCc1nn(-c2ccccc2)c2c1C(c1cccs1)C(C#N)=C(N)O2 (centres undefined) | 101% (inactive) | 100 | 102 | 90.2% (inactive) | 92.5 | 95.2 | 95.7% (inactive) | 95.9% (inactive) | 102% (inactive) | 98.1 | 102
COCCN(CCOC)S(=O)(=O)c1ccc(C(=O)Nc2nnc(C)o2)cc1 | 100% (inactive) | 100 | 101 | 99.5% (inactive) | 97.5 | 98.4 | 99% (inactive) | 100% (inactive) | 102% (inactive) | 103 | 101
O=Nc1c(O)c2ccccc2c2ccccc12 | 113% (inactive) | 109 | 111 | 114% (inactive) | 113 | 119 | 111% (inactive) | 104% (inactive) | 107% (inactive) | 106 | 105
Cc1cccn2c(=O)c(/C=C(\C#N)C(=O)NCc3ccccc3)c(N3CCC(C(N)=O)CC3)nc12 | 98.7% (inactive) | 99 | 97.5 | 101% (inactive) | 102 | 101 | 101% (inactive) | 104% (inactive) | 101% (inactive) | 103 | 103
COc1ccc(C(=O)/C=C2/C(=O)Nc3ccccc32)cc1 | 86.7% (inactive) | 88.1 | 82.7 | 133% (inactive) | 122 | 139 | 96.2% (inactive) | 95.4% (inactive) | 98.3% (inactive) | 97.2 | 91.4

From PubChem BioAssay
